Assay results: ChEMBL document CHEMBL5058577, “EUbOPEN Chemogenomics Library 2 (Multiplex)” (2022)

Test system: U2OS
Assay: Multiplex assay against U2OS
Assay type: toxicity, cell-based
Conditions: human
Summary of the method: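 Cells stained live at seeding with Hoechst33342, BioTracker Green Microtubule Cytoskeleton Dye, MitoTracker Red and Annexin V Alexa Fluor 680 were imaged on a CQ1 microscope at 37°C and 5% CO2 after compound addition. Their classification by CellPathfinder machine-learning gating ran from Hoechst high-intensity objects versus normal cells, to healthy, pyknosed or fragmented nuclei among normal cells, to mitotic or apoptotic among pyknosed cells. Tubulin, mitochondrial-mass and membrane-permeability phenotypes are per cents of healthy-nucleus cells.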

[1] = 12 h, 1 µM, compound concentration 1 uM, replicate 1
[2] = 12 h, 1 µM, compound concentration 1 uM, replicate 2
[3] = 12 h, 10 µM, compound concentration 10 uM, replicate 1
[4] = 12 h, 10 µM, compound concentration 10 uM, replicate 2
[5] = 24 h, 1 µM, compound concentration 1 uM, replicate 1
[6] = 24 h, 1 µM, compound concentration 1 uM, replicate 2
[7] = 24 h, 10 µM, compound concentration 10 uM, replicate 1
[8] = 24 h, 10 µM, compound concentration 10 uM, replicate 2
[9] = 48 h, 1 µM, compound concentration 1 uM, replicate 1
[10] = 48 h, 1 µM, compound concentration 1 uM, replicate 2
[11] = 48 h, 10 µM, compound concentration 10 uM, replicate 1
[12] = 48 h, 10 µM, compound concentration 10 uM, replicate 2

COc1ccc2c(c1OCc1ccccc1)C[C@@H](C(=O)O)N(C(=O)C(c1ccccc1)c1ccccc1)C2 [OLODANRIGAN]
Population Apoptotic (%) [1]: 82%
Population Fragmented Nuclei (%) [1]: 31%
Population Healthy Nuclei (%) [1]: 59%
Population Hoechst High Intensity Objects (%) [1]: 2%
Population Membrane Permeable-Phenotype (%) [1]: 4%
Population Mitochondria Different-Phenotype (%) [1]: 0%
Population Mitotic Cells (%) [1]: 17%
Population Normal (%) [1]: 97%
Population Pyknosed Nuclei (%) [1]: 8%
Population Tubulin-Different-Phenotype (%) [1]: 1%
Total Cell Count [1]: 286
Population Apoptotic (%) [2]: 66%
Population Fragmented Nuclei (%) [2]: 18%
Population Healthy Nuclei (%) [2]: 75%
Population Hoechst High Intensity Objects (%) [2]: 3%
Population Membrane Permeable-Phenotype (%) [2]: 6%
Population Mitochondria Different-Phenotype (%) [2]: 4%
Population Mitotic Cells (%) [2]: 33%
Population Normal (%) [2]: 96%
Population Pyknosed Nuclei (%) [2]: 5%
Population Tubulin-Different-Phenotype (%) [2]: 2%
Total Cell Count [2]: 112
Population Apoptotic (%) [3]: 78%
Population Fragmented Nuclei (%) [3]: 30%
Population Healthy Nuclei (%) [3]: 64%
Population Hoechst High Intensity Objects (%) [3]: 1%
Population Membrane Permeable-Phenotype (%) [3]: 6%
Population Mitochondria Different-Phenotype (%) [3]: 1%
Population Mitotic Cells (%) [3]: 21%
Population Normal (%) [3]: 98%
Population Pyknosed Nuclei (%) [3]: 5%
Population Tubulin-Different-Phenotype (%) [3]: 2%
Total Cell Count [3]: 273
Population Apoptotic (%) [4]: 81%
Population Fragmented Nuclei (%) [4]: 26%
Population Healthy Nuclei (%) [4]: 63%
Population Hoechst High Intensity Objects (%) [4]: 0%
Population Membrane Permeable-Phenotype (%) [4]: 2%
Population Mitotic Cells (%) [4]: 18%
Population Normal (%) [4]: 99%
Population Pyknosed Nuclei (%) [4]: 10%
Total Cell Count [4]: 110
Population Apoptotic (%) [5]: 87%
Population Fragmented Nuclei (%) [5]: 25%
Population Healthy Nuclei (%) [5]: 64%
Population Hoechst High Intensity Objects (%) [5]: 0%
Population Membrane Permeable-Phenotype (%) [5]: 2%
Population Mitochondria Different-Phenotype (%) [5]: 0%
Population Mitotic Cells (%) [5]: 12%
Population Normal (%) [5]: 99%
Population Pyknosed Nuclei (%) [5]: 10%
Population Tubulin-Different-Phenotype (%) [5]: 2%
Total Cell Count [5]: 311
Population Apoptotic (%) [6]: 55%
Population Fragmented Nuclei (%) [6]: 18%
Population Healthy Nuclei (%) [6]: 74%
Population Hoechst High Intensity Objects (%) [6]: 2%
Population Membrane Permeable-Phenotype (%) [6]: 9%
Population Mitochondria Different-Phenotype (%) [6]: 6%
Population Mitotic Cells (%) [6]: 44%
Population Normal (%) [6]: 97%
Population Pyknosed Nuclei (%) [6]: 6%
Population Tubulin-Different-Phenotype (%) [6]: 5%
Total Cell Count [6]: 143
Population Apoptotic (%) [7]: 83%
Population Fragmented Nuclei (%) [7]: 27%
Population Healthy Nuclei (%) [7]: 66%
Population Hoechst High Intensity Objects (%) [7]: 1%
Population Membrane Permeable-Phenotype (%) [7]: 4%
Population Mitochondria Different-Phenotype (%) [7]: 0%
Population Mitotic Cells (%) [7]: 16%
Population Normal (%) [7]: 98%
Population Pyknosed Nuclei (%) [7]: 5%
Population Tubulin-Different-Phenotype (%) [7]: 1%
Total Cell Count [7]: 318
Population Apoptotic (%) [8]: 50%
Population Fragmented Nuclei (%) [8]: 22%
Population Healthy Nuclei (%) [8]: 72%
Population Hoechst High Intensity Objects (%) [8]: 0%
Population Mitochondria Different-Phenotype (%) [8]: 1%
Population Mitotic Cells (%) [8]: 50%
Population Normal (%) [8]: 100%
Population Pyknosed Nuclei (%) [8]: 4%
Population Tubulin-Different-Phenotype (%) [8]: 2%
Total Cell Count [8]: 123
Population Apoptotic (%) [9]: 91%
Population Fragmented Nuclei (%) [9]: 22%
Population Healthy Nuclei (%) [9]: 70%
Population Hoechst High Intensity Objects (%) [9]: 3%
Population Membrane Permeable-Phenotype (%) [9]: 4%
Population Mitochondria Different-Phenotype (%) [9]: 1%
Population Mitotic Cells (%) [9]: 8%
Population Normal (%) [9]: 96%
Population Pyknosed Nuclei (%) [9]: 7%
Population Tubulin-Different-Phenotype (%) [9]: 2%
Total Cell Count [9]: 483
Population Apoptotic (%) [10]: 78%
Population Fragmented Nuclei (%) [10]: 14%
Population Healthy Nuclei (%) [10]: 77%
Population Hoechst High Intensity Objects (%) [10]: 4%
Population Membrane Permeable-Phenotype (%) [10]: 3%
Population Mitochondria Different-Phenotype (%) [10]: 3%
Population Mitotic Cells (%) [10]: 21%
Population Normal (%) [10]: 95%
Total Cell Count [10]: 184
Population Apoptotic (%) [11]: 88%
Population Fragmented Nuclei (%) [11]: 20%
Population Healthy Nuclei (%) [11]: 71%
Population Hoechst High Intensity Objects (%) [11]: 1%
Population Membrane Permeable-Phenotype (%) [11]: 5%
Population Mitochondria Different-Phenotype (%) [11]: 1%
Population Mitotic Cells (%) [11]: 11%
Population Normal (%) [11]: 98%
Population Pyknosed Nuclei (%) [11]: 8%
Population Tubulin-Different-Phenotype (%) [11]: 3%
Total Cell Count [11]: 451
Population Apoptotic (%) [12]: 85%
Population Fragmented Nuclei (%) [12]: 18%
Population Healthy Nuclei (%) [12]: 77%
Population Membrane Permeable-Phenotype (%) [12]: 7%
Population Mitochondria Different-Phenotype (%) [12]: 6%
Population Mitotic Cells (%) [12]: 14%
Population Pyknosed Nuclei (%) [12]: 4%
Population Tubulin-Different-Phenotype (%) [12]: 5%
Total Cell Count [12]: 163
